Assay [1] deals with 59-nt TAR RNA / TAR DNA hairpins. Put plainly: Gel-shift TAR RNA/DNA annealing assay. The format is biochemical, HIV-1. As to conditions: for kobs: average of three trials ± SD, SD; for Fold decrease of kobs relative to WT NC: normalized for protein concentration.
The test system of assay [2] is 5′-FAM-DNA20 (20-mer single-stranded DNA). Put plainly: Fluorescence anisotropy. The format is binding. An outline of the steps:
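Binding was measured by fluorescence anisotropy. CCHC-containing constructs were reconstituted with 3 equiv zinc unless noted. Kd was fitted with a quadratic binding equation corrected for the bound/free intensity ratio.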
In general terms: Fluorescence polarisation rises when a labelled molecule tumbles more slowly, as on binding a larger partner.

Assay [3] has as its system 59-nt TAR RNA and TAR DNA. Kind of assay: Sedimentation assay of nucleic acid aggregation. The format is biochemical, HIV-1. As to conditions: 0.2 mM MgCl2. The method, boiled down: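 Refolded 32P-TAR RNA (15 nM) and TAR DNA (45 nM) were incubated with varying protein in 20 mM HEPES pH 7.5 and 20 mM NaCl (final MgCl2 0.2 mM) for 30 min at 37 °C. Fragments were run at 10–50 μM, with or without zinc. Samples were centrifuged at 10000 rpm for 10 min, and supernatant radioactivity was counted by scintillation.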

Where [4] appears, read: 0.88 μM peptide, 45 nM TAR DNA, 2 mM MgCl2.
Where [5] appears, read: 4 μM protein, 90 nM TAR DNA and 2 mM MgCl2.

In the case of “NC(1-14): HIV-1 NC fragment, residues 1-14, basic N-terminal domain”, the “Final % Annealing” value is given as 3% in assay [1] (20 μM peptide, 15 nM TAR RNA, 45 nM TAR DNA, 0.2 mM MgCl2, 37 °C, 30 min) and “did not change appreciably” in assay [1] (50 μM peptide, 15 nM TAR RNA, 45 nM TAR DNA, 0.2 mM MgCl2, 37 °C, 30 min). Besides, the “Binding to 5′-FAM-DNA20 (in words)” value in assay [2] (FA, no zinc acetate) is reported as “no binding could be detected”.
Consider “NC(1-35): HIV-1 NC fragment, residues 1-35, purchased from Genscript”, for which the “RNA annealed at 30 sec” value in assay [1] (0.88 μM peptide, 45 nM TAR DNA, 0.2 mM MgCl2) was ~ 75%. In assay [1] (setting [4]), the “Final % Annealing” value turned out to be 54% and the kobs turned out to be 0.17 ± 0.07 min⁻¹. In addition, the “Fold decrease of kobs relative to WT NC” value in assay [1] (0.88 μM peptide, 2 mM MgCl2) is listed as 1.3 fold. Moreover, the “Nucleic acid aggregation (in words)” value in assay [3] is recorded as “essentially complete aggregation”. Moreover, in assay [2] (5′-FAM-DNA20), the “Fold higher affinity of zinc-bound form relative to zinc-less variant” value is listed as 2- to 3 fold. Moreover, the “Fold lower ss DNA binding affinity than WT NC” value in assay [2] (5′-FAM-DNA20, 50 mM NaCl) was at most 2 fold. In addition, the Kd in assay [2] (read-out: Apparent binding dissociation constant Kd to 5′-FAM-DNA20, FA, 20 nM DNA, 20 mM HEPES pH 7.5, 50 mM NaCl, 5 mM β-mercaptoethanol, 10 μM TCEP, 1 μM zinc acetate, 30 min, 25 °C, average of three trials ± SD, SD) is 86 ± 19 nM.
As for “WT (zinc-less): full-length HIV-1 NC not reconstituted with zinc”, in assay [1] (setting [5]), the “Final % Annealing” value is listed as 22%, the kobs came to 0.07 ± 0.02 min⁻¹ and the “Fold decrease of kobs relative to WT NC” value is 2 fold.
